For test [1], the target named is T1, Bile acid receptor (Homo sapiens) (UniProt Q96RI1).
T1 sequence (whole entry): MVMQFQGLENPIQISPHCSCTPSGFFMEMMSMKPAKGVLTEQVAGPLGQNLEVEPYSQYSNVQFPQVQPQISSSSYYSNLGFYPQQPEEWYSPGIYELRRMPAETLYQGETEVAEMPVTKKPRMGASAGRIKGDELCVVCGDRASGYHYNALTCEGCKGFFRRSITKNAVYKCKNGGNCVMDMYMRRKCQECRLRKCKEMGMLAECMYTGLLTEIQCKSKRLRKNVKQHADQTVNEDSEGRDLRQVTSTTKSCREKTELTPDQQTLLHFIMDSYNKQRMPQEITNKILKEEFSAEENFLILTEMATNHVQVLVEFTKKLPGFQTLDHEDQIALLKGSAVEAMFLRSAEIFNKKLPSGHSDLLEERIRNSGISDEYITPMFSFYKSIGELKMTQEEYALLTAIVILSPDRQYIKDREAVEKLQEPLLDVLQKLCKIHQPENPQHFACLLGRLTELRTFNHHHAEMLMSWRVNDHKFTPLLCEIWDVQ
As to the kind of experiment: Activity at human recombinant FXR by transactivation of TK-MH100x4-LUC reporter gene in HEK293 cells at 10 uM. In kind it is cell-based. (In a reporter assay the amount or activity of a reporter protein is the signal.)

The target in test [2] is T2, Peroxisome proliferator-activated receptor delta (Homo sapiens) (UniProt Q03181).
T2 sequence (whole entry): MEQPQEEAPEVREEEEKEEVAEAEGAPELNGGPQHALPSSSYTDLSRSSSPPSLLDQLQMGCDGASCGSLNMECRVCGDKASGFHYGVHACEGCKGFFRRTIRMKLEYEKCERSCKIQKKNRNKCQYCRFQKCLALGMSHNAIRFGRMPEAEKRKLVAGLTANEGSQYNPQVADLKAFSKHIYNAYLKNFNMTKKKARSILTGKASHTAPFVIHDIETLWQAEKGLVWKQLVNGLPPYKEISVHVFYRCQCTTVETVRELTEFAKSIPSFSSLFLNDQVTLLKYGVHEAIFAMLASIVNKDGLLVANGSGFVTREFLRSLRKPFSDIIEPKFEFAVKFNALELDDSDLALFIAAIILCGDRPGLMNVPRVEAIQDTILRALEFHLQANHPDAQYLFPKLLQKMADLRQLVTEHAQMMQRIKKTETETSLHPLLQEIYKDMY
As to the kind of experiment: Activity at human recombinant PPARdelta by transactivation of TK-MH100x4-LUC reporter gene in HEK293 cells at 10 uM. In kind it is cell-based.

Test [3] addresses T3, Peroxisome proliferator-activated receptor alpha (Homo sapiens) (UniProt Q07869).
T3 sequence (whole entry): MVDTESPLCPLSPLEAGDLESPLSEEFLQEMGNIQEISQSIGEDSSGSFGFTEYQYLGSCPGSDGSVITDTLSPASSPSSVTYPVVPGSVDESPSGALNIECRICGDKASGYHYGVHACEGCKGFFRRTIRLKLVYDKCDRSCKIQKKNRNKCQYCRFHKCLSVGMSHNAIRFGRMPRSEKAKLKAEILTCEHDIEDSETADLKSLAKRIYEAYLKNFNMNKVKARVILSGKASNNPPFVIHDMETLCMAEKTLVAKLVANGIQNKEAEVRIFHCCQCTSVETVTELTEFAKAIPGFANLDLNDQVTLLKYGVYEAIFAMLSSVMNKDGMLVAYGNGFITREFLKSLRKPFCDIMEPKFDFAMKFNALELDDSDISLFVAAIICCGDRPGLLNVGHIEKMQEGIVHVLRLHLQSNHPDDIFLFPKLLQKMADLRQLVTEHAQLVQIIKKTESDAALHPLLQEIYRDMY
As to the kind of experiment: Activity at human recombinant PPARalpha by transactivation of TK-MH100x4-LUC reporter gene in HEK293 cells at 10 uM. In kind it is cell-based.

Test [4] deals with T4, Oxysterols receptor LXR-alpha (Homo sapiens) (UniProt Q13133).
T4 sequence (whole entry): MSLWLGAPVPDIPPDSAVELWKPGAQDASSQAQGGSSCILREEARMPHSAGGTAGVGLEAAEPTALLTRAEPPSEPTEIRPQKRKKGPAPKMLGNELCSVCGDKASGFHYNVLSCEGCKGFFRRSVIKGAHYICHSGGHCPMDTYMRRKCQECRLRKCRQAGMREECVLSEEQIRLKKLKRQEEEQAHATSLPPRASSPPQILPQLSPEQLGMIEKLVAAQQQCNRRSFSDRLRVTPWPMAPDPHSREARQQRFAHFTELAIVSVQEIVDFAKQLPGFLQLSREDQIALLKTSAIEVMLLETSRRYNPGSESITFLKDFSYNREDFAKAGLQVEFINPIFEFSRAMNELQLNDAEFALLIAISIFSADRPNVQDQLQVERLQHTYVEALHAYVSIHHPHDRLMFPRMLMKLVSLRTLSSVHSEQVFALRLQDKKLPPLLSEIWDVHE
Briefly: Activity at human recombinant LXRalpha by transactivation of TK-MH100x4-LUC reporter gene in HEK293 cells at 10 uM. Format: cell-based.

Test [5] addresses T5, Peroxisome proliferator-activated receptor alpha (Homo sapiens, UniProt Q07869).
T5 sequence (Q07869 whole entry): T3 sequence (whole entry)
Briefly: Agonist activity at human recombinant PPARalpha by transactivation of TK-MH100x4-LUC reporter gene in HEK293 cells. In kind it is functional, cell-based. Put shortly: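 GAL4 fusion of the human PPARα receptor (CMX-GAL4N-hPPARα) with the TK-MH100x4-LUC reporter, plus CMX β-galactosidase for normalization. HEK293 cells were grown in DMEM with 5% FBS at 37 °C and 5% CO2 and transfected by calcium phosphate coprecipitation. Compounds were added 8 h after transfection. Luciferase was read by luminometer, normalized to β-galactosidase, and averaged over three repeat experiments.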

In test [6] the target is T6, Peroxisome proliferator-activated receptor gamma (Homo sapiens) (UniProt P37231).
T6 sequence (whole entry): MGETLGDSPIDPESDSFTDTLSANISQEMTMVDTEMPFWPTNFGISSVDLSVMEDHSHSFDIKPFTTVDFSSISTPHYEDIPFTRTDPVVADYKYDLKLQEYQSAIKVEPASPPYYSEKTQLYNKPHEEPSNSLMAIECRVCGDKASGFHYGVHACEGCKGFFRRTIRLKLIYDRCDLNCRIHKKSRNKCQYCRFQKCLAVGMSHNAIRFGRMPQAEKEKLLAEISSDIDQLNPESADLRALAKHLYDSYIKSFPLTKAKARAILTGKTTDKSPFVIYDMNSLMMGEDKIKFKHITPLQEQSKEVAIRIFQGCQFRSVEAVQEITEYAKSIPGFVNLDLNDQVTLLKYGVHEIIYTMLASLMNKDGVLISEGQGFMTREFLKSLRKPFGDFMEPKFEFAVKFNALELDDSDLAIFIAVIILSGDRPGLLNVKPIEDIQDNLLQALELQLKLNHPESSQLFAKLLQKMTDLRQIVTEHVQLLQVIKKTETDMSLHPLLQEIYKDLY
As to the kind of experiment: Activity at human recombinant PPARgamma by transactivation of TK-MH100x4-LUC reporter gene in HEK293 cells at 10 uM. Format: cell-based.

Test [7] has as its target T7, Retinoic acid receptor RXR-alpha (Homo sapiens) (UniProt P19793).
T7 sequence (whole entry): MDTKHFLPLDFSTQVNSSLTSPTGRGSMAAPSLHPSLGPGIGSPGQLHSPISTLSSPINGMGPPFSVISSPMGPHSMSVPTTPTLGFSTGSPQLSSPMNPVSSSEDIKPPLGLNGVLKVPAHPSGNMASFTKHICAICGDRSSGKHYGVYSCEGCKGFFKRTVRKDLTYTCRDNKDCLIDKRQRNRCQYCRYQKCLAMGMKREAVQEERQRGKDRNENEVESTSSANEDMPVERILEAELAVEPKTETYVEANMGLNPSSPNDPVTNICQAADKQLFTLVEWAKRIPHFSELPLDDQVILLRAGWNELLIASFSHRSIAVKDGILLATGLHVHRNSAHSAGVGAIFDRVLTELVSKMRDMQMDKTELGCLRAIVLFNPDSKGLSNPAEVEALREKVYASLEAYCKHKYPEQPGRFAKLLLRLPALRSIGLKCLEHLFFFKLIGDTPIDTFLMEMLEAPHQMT
Briefly: Activity at human recombinant RXRalpha by transactivation of TK-MH100x4-LUC reporter gene in HEK293 cells at 10 uM. In kind it is cell-based.

Test [8] concerns the target T8, Vitamin D3 receptor (Homo sapiens) (UniProt P11473).
T8 sequence (whole entry): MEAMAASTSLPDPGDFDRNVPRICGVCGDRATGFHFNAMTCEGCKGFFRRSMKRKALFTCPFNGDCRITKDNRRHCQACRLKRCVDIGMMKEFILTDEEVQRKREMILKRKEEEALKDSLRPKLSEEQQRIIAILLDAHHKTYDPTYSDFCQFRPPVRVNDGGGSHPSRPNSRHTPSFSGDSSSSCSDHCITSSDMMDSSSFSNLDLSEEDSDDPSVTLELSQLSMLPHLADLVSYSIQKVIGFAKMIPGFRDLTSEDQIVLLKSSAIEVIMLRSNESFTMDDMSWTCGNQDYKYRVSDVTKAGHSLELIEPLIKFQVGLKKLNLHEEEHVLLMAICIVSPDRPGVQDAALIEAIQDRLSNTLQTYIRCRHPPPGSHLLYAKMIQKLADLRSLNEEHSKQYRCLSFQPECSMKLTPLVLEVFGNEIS
Briefly: Activity at human recombinant VDR by transactivation of TK-MH100x4-LUC reporter gene in HEK293 cells at 10 uM. Format: cell-based.

Test [9] has as its target T9, Retinoic acid receptor alpha (Homo sapiens) (UniProt P10276).
T9 sequence (whole entry): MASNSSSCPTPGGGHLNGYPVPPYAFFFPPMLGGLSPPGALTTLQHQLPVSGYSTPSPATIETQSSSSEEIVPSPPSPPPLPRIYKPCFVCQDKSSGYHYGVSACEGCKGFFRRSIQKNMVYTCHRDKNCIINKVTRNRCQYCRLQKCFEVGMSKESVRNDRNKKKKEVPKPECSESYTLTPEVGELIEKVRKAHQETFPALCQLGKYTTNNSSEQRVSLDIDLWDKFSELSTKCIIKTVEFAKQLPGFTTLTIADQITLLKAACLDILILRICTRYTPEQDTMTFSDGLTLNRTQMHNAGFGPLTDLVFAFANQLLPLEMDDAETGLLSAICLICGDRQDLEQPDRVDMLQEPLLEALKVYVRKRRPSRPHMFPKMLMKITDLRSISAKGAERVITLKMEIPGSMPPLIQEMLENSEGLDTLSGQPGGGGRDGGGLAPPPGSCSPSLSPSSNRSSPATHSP
As to the kind of experiment: Activity at human recombinant RARalpha by transactivation of TK-MH100x4-LUC reporter gene in HEK293 cells at 10 uM. Format: cell-based.

Another test deals with T10, Bile acid receptor (Homo sapiens, UniProt Q96RI1).
T10 sequence (Q96RI1 whole entry): T1 sequence (whole entry)
As to the kind of experiment: (§1) Agonist activity at human recombinant FXR by transactivation of TK-MH100x4-LUC reporter gene in HEK293 cells. Format: functional, cell-based.

In test [10] the target is T1, Bile acid receptor (Homo sapiens). Described as §1. Format: functional, cell-based.

The source made the active and inactive calls. The calls are words filed in the database; no cut-off is given here.

For the compound `CCC(Oc1ccc(C2(c3ccc(OC(CC)C(=O)O)c(C)c3)CCCCC2)cc1C)C(=O)O` (stereo not given), the result in test [1], in test [2], in test [4], in test [6], in test [7] and in [8] was inactive. For the same compound, in test [9], the outcome was inactive. In addition, in [3], the result was Active. The EC50 (usually the concentration giving half of the maximal effect) in test [5] was found to be 3.5 µM.
On to `CCC(CC)(c1ccc(OCC(=O)O)c(C)c1)c1ccc(OCc2c(-c3c(Cl)cccc3Cl)noc2C(C)C)c(C)c1`, for which the half-maximal effective concentration (EC50) on Bile acid receptor came to 3.4 µM. In [1], the result was Active. Also, the outcome in test [2], in test [3], in test [4], in test [6], in test [7] and in test [8] was inactive. In [9], the outcome was inactive.
As for `CC(C)(Oc1ccc(C(=O)c2ccc(Cl)cc2)cc1)C(=O)O` [FENOFIBRIC ACID], the EC50 in [5] worked out at 9.2 µM.
Turning to `CCC(CC)(c1ccc(NCC(O)CO)c(C)c1)c1ccc(OCc2c(-c3c(Cl)cccc3Cl)noc2C(C)C)c(C)c1` (stereo not given), in [10], the result was Active.
